Reference: ChEMBL document CHEMBL2321806 (J Med Chem, 2013)
The source made the active and inactive calls. The rule behind the calls is not given here.

Key:
[1] = target: T1, Insulin-degrading enzyme (Homo sapiens, UniProt P14735); test: Inhibition of human recombinant IDE-mediated FRET1 degradation; details: read-out: Ki(app)
[2] = target: T1, Insulin-degrading enzyme; test: Inhibition of human recombinant IDE-mediated insulin degradation; details: read-out: Ki(app)
Method in brief: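 Insulin (2 nM) breakdown by recombinant human IDE in 50 mM HEPES pH 7.4, 100 mM NaCl, 10 mM MgCl₂, 0.05% BSA at 22 °C.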

[3] = target: T1, Insulin-degrading enzyme; test: Inhibition of human recombinant IDE-mediated fluorescein-Abeta-(1-40)-Lys-biotin degradation; details: read-out: Ki(app)
Method in brief: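 Aβ (200 nM) degradation by recombinant human IDE at 22 °C in HEPES pH 7.4 buffer with 100 mM NaCl, 10 mM MgCl₂, 0.05% BSA.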

[4] = target: T2, Matrilysin (Homo sapiens) (UniProt P09237); test: (§1) Inhibition of MMP7 (unknown origin)-mediated omniMMP degradation
T2 sequence (whole entry): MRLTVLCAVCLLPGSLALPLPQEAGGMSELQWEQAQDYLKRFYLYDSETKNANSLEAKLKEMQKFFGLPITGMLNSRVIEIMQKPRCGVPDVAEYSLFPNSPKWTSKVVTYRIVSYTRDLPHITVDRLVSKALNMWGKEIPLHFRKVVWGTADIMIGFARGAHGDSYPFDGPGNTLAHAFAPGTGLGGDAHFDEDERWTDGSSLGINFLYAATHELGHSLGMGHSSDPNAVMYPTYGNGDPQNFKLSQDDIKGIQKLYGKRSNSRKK
Method in brief: (§2)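 Each protease (NEP, ECE1, ACE, MMP-2, MMP-7) was tested against the shared fluorogenic peptide substrate OmniMMP, with inhibitor concentrations up to 10 μM. IC50 values were taken from the dose-response data.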

[5] = target: T3, Matrilysin (Homo sapiens, UniProt P09237); test: as §1; method in brief: as §2
T3 sequence (P09237 whole entry): T2 sequence (whole entry)

[6] = target: T1, Insulin-degrading enzyme; test: Selectivity ratio of apparent Ki for human recombinant IDE-mediated insulin degradation to apparent Ki for human recombinant IDE-mediated FRET1 degradation
[7] = target: T2, Matrilysin (Homo sapiens); test: Inhibition of MMP7 (unknown origin)-mediated omniMMP degradation up to 10 uM; method in brief: as §2
[8] = target: Angiotensin-converting enzyme (Homo sapiens) (UniProt P12821); test: Inhibition of ACE (unknown origin)-mediated omniMMP degradation up to 10 uM; method in brief: as §2
[9] = target: 72 kDa type IV collagenase (Homo sapiens) (UniProt P08253); test: Inhibition of MMP2 (unknown origin)-mediated omniMMP degradation up to 10 uM; method in brief: as §2
[10] = target: T4, Endothelin-converting enzyme 1 (Homo sapiens) (UniProt P42892); test: Inhibition of ECE1 (unknown origin)-mediated omniMMP degradation up to 10 uM; method in brief: as §2
T4 sequence (whole entry): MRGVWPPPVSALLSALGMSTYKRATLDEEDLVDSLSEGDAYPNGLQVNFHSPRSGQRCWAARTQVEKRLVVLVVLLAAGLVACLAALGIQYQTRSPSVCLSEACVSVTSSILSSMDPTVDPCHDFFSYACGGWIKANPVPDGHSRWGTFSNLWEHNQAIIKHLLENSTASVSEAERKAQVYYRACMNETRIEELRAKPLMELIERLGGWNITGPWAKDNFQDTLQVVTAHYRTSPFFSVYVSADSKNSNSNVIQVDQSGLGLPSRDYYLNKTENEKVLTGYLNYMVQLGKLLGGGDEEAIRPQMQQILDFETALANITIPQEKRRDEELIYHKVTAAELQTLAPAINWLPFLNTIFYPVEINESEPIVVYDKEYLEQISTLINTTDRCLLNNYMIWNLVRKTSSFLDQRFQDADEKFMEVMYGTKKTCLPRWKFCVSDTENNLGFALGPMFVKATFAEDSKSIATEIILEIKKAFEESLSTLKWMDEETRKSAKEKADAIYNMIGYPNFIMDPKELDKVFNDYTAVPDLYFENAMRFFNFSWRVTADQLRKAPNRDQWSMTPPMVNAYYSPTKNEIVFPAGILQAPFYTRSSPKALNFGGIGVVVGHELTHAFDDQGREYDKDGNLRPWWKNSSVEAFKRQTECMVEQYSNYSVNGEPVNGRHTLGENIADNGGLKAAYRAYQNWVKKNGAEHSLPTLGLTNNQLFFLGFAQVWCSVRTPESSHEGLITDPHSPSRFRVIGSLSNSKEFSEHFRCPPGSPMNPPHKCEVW

[11] = target: Neprilysin (Homo sapiens) (UniProt P08473); test: Inhibition of NEP (unknown origin)-mediated omniMMP degradation up to 10 uM; method in brief: as §2
Neprilysin (Homo sapiens), sequence (P08473 whole entry): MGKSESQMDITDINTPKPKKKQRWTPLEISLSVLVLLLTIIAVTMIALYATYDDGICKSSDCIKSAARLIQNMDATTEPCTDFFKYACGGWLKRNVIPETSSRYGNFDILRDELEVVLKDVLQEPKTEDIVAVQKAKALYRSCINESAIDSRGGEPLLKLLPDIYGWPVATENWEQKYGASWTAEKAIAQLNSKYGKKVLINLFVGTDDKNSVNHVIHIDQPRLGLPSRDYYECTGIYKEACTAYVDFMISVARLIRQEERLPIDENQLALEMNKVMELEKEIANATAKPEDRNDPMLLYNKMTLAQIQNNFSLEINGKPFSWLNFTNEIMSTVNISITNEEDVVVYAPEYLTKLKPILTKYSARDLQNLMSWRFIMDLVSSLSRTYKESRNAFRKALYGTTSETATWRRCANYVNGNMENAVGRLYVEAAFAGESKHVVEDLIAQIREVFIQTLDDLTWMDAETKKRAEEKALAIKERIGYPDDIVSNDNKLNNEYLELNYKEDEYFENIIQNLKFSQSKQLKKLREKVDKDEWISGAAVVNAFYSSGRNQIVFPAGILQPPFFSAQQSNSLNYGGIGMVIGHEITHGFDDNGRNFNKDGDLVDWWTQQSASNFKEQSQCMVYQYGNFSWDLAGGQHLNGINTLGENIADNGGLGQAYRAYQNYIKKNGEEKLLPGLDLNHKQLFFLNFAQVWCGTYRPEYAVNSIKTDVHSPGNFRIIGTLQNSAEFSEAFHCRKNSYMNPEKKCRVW

T1 sequence (P14735 whole entry): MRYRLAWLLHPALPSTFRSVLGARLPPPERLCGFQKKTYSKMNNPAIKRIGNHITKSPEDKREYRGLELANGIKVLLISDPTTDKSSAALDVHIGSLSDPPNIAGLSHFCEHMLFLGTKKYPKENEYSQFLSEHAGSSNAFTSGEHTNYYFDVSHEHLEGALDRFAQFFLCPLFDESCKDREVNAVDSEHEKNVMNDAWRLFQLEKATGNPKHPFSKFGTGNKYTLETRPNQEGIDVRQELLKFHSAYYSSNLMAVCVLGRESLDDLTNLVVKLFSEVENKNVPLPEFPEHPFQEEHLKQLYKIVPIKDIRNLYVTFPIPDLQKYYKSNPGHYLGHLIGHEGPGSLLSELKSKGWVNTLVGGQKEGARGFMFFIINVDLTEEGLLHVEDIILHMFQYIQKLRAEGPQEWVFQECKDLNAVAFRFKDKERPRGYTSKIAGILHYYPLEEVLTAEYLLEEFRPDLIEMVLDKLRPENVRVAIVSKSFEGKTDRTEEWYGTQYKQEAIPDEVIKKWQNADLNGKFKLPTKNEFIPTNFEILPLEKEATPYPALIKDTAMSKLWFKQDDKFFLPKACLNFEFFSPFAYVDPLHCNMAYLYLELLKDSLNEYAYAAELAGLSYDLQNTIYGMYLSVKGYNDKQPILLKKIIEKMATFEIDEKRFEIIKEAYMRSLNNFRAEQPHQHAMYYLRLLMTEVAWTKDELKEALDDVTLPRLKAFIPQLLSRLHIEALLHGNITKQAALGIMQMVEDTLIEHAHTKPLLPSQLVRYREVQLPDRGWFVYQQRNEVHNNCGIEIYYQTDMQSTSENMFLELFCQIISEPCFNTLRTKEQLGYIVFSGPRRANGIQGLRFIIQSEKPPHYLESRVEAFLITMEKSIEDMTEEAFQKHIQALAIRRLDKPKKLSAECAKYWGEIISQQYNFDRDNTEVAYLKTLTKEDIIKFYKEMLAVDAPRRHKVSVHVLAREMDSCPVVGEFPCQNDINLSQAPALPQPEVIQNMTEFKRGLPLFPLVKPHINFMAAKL
Angiotensin-converting enzyme (Homo sapiens), sequence (P12821 whole entry): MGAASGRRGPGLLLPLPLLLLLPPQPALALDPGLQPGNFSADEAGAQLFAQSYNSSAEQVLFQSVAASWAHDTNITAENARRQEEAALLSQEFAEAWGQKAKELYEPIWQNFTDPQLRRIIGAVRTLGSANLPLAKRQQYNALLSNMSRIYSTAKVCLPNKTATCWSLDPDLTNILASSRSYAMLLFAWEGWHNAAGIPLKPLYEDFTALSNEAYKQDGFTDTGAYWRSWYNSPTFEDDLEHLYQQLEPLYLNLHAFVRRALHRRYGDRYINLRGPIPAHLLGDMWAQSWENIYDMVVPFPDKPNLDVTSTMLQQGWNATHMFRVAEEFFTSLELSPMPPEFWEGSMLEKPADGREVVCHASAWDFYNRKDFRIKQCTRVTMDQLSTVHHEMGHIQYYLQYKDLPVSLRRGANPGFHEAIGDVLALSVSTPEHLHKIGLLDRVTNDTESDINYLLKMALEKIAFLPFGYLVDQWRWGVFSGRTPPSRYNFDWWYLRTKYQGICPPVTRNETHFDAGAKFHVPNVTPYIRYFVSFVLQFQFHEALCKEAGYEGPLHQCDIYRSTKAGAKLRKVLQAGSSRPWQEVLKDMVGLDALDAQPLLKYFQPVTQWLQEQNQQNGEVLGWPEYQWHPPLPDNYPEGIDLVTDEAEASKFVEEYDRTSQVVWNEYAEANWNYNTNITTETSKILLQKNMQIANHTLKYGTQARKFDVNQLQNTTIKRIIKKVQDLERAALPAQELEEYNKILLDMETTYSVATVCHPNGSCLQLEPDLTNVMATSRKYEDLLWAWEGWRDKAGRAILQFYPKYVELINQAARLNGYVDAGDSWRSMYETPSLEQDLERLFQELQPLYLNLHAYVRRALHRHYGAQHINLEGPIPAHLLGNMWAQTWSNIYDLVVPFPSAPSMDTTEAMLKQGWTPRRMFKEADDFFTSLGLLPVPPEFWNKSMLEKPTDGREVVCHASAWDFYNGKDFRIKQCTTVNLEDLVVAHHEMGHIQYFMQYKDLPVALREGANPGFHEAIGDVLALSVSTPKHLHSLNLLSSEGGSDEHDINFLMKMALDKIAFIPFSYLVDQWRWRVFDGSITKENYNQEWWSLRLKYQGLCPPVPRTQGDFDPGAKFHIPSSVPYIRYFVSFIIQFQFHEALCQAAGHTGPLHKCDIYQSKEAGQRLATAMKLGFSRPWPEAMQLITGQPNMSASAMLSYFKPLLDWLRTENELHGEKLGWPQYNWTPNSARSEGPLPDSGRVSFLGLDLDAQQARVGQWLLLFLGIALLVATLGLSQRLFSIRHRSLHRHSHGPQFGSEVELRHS
72 kDa type IV collagenase (Homo sapiens), sequence (P08253 110-660 limits assumed): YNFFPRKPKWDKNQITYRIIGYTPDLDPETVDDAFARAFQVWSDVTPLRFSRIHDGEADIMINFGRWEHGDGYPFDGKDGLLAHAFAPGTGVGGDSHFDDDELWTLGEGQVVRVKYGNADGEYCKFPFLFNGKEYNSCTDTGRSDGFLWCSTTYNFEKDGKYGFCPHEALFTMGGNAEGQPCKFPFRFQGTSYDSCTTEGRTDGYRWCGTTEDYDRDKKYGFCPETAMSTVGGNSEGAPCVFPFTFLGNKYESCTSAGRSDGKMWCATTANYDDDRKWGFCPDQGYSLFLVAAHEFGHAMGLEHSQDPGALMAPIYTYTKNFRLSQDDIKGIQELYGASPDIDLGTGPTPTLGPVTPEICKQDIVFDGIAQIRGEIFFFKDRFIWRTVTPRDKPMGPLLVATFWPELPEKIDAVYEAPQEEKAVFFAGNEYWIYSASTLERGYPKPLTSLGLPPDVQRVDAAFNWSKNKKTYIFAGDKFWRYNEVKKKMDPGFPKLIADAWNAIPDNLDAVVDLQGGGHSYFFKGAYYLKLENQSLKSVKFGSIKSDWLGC

Question: `NC(=O)[C@H](CCCN=C(N)N)NC(=O)[C@H](Cc1ccc2ccccc2c1)[C@@H](O)C(=O)NO` was tested. Which Ki [1] did it give?
Answer: 7020 nM

Question: Which results are given for `CC[C@@H](C)[C@H]1NC(=O)[C@@H](Cc2ccccc2)NC(=O)[C@@H](Cc2cnc[nH]2)NC(=O)[C@@H](CC(=O)O)NC(=O)CC[C@H](C(=O)N[C@H](Cc2c[nH]c3ccccc23)C(=O)N[C@H](CCCN=C(N)N)C(=O)N[C@H](Cc2ccc3ccccc3c2)C(=O)NO)NC(=O)[C@@H](CCCN=C(N)N)NC1=O`?
Answer: Ki [2]: 171 nM; Ki [1]: 23.1 nM; Ki [3]: 246 nM

Question: How did the Ki [1] turn out when `N=C(N)NCCCC[C@H](NC(=O)[C@H](Cc1ccc2ccccc2c1)[C@H](O)C(=O)NO)C(N)=O` was run?
Answer: > 33000 nM

Question: For `NC(N)=NCCC[C@@H](NC(=O)[C@@H](Cc1c[nH]c2ccccc12)NC(=O)[C@H](N)CCC(=O)O)C(=O)N[C@H](Cc1ccc2ccccc2c1)C(=O)NO`, which Ki [2] is on record?
Answer: 3260 nM

Question: What about the Ki [1] of the same compound?
Answer: 49.8 nM

Question: And the Ki [3]?
Answer: 228 nM

Question: For `C=CCOC(=O)[C@H](CCCN=C(N)N)NC(=O)[C@@H](CC(=O)NO)Cc1ccc2ccccc2c1`, which Ki [2] is on record?
Answer: 1280 nM

Question: What about the Ki [1] of the same compound?
Answer: 87 nM

Question: What about the Ki [3] of the same compound?
Answer: 107 nM

Question: How did the Ki [1] turn out when `CC(=O)N[C@@H](CCC(=O)O)C(=O)N[C@@H](Cc1c[nH]c2ccccc12)C(=O)N[C@@H](CCCN=C(N)N)C(=O)[C@H](CC(=O)NO)Cc1ccc2ccccc2c1` was run?
Answer: 78 nM

Question: Which Ki [2] does the source give for `NC(=O)[C@H](CCC(=O)O)NC(=O)[C@H](Cc1c[nH]c2ccccc12)NC(=O)[C@H](CCCN=C(N)N)NC(=O)[C@H](Cc1ccc2ccccc2c1)[C@@H](O)C(=O)NO` here?
Answer: 1890 nM

Question: And the Ki [1]?
Answer: 103 nM

Question: What about the Ki [3] of the same compound?
Answer: 927 nM

Question: What does the source list for `N=C(N)NCCC[C@H](NC(=O)[C@@H](CC(=O)NO)Cc1ccc2ccccc2c1)C(=O)N[C@@H](Cc1c[nH]c2ccccc12)C(=O)N[C@@H](CCC(=O)O)C(N)=O`?
Answer: Ki [2]: 37.9 nM; inhibition [4]: Active; Ki [1]: 2.96 nM; Ki [3]: 21.7 nM

Question: Which Ki [1] does the source give for `NC(=O)[C@H](CCCN=C(N)N)NC(=O)[C@H](CC(=O)NO)Cc1ccc2ccccc2c1` here?
Answer: > 33000 nM

Question: How did the Ki [1] turn out when `NC(=O)[C@H](CCCN=C(N)N)NC(=O)[C@H](Cc1ccc2ccccc2c1)[C@H](O)C(=O)NO` was run?
Answer: 7750 nM

Question: For `N=C(N)NCCCC[C@H](NC(=O)[C@@H](CC(=O)NO)Cc1ccc2ccccc2c1)C(N)=O`, which Ki [1] is on record?
Answer: > 33000 nM

Question: How did the Ki [2] turn out when `NC(=O)[C@H](CCC(=O)O)NC(=O)[C@H](Cc1c[nH]c2ccccc12)NC(=O)[C@H](CCCN=C(N)N)NC(=O)[C@H](Cc1ccc2ccccc2c1)[C@H](O)C(=O)NO` was run?
Answer: 275 nM

Question: What about the IC50 [5] of the same compound?
Answer: 1150 nM

Question: What about the Ki [1] of the same compound?
Answer: 25.9 nM

Question: And the Ki [3]?
Answer: 70.3 nM

Question: `N=C(N)NCCC[C@@H](NC(=O)[C@@H](Cc1c[nH]c2ccccc12)NC(=O)[C@H](N)CCC(=O)O)C(=O)N[C@H](Cc1ccc2ccccc2c1)C(=O)NO` was tested. Which Ratio Ki(app) [6] did it give?
Answer: > 60

Question: How did the Ki [2] turn out when `CC(=O)N[C@@H](CCC(=O)NCCNc1cccc2c(S(=O)(=O)O)cccc12)C(=O)N[C@H](Cc1ccc(O)cc1)C(=O)N(C(=O)c1ccccc1)[C@H](Cc1ccccc1)C(=O)N[C@H](Cc1ccc2ccccc2c1)C(=O)NO` was run?
Answer: 410 nM

Question: And the Ki [1]?
Answer: 43.7 nM

Question: And the Ki [3]?
Answer: 1.4 nM

Question: For `NC(=O)[C@H](CCCN=C(N)N)NC(=O)[C@@H](CC(=O)NO)Cc1ccc2ccccc2c1`, which Ki [1] is on record?
Answer: 1150 nM

Question: How did the Ki [1] turn out when `C=CCOC(=O)[C@H](CCCNC(=N)N)NC(=O)[C@H](CC(=O)NO)Cc1ccc2ccccc2c1` was run?
Answer: 5280 nM

Question: Which results are given for `N=C(N)NCCC[C@H](NC(=O)[C@H](Cc1ccc2ccccc2c1)[C@@H](O)C(=O)NO)C(=O)N[C@@H](Cc1c[nH]c2ccccc12)C(=O)N[C@@H](CCC(=O)O)C(N)=O`?
Answer: inhibition [7]: inactive; inhibition [8]: inactive; inhibition [9]: inactive; inhibition [10]: inactive; inhibition [11]: inactive

Question: With `N=C(N)NCCC[C@@H](NC(=O)[C@@H](Cc1ccc(O)cc1)NC(=O)[C@H](N)CCC(=O)O)C(=O)N[C@H](Cc1ccc2ccccc2c1)C(=O)NO` as the compound, how does the Ki [2] read?
Answer: 833 nM

Question: What about the Ki [1] of the same compound?
Answer: 85.1 nM

Question: And the Ki [3]?
Answer: 365 nM

Question: Which Ki [1] does the source give for `N=C(N)NCCC[C@H](NC(=O)[C@H](CC(=O)NO)Cc1ccc2ccccc2c1)C(=O)N[C@@H](Cc1c[nH]c2ccccc12)C(=O)N[C@@H](CCC(=O)O)C(N)=O` here?
Answer: 73.3 nM

Question: With `N=C(N)NCCCC[C@H](NC(=O)[C@H](CC(=O)NO)Cc1ccc2ccccc2c1)C(N)=O` as the compound, how does the Ki [1] read?
Answer: > 33000 nM
